From ChEMBL document CHEMBL1154176, “Thiazolidinedione derivatives as PTP1B inhibitors with antihyperglycemic and antiobesity effects” (Bioorg Med Chem Lett, 2009)
pIC50, pKi: −log10 of the molar value. The source made the active and inactive calls. No cut-off for these calls is given here.

Assays:
[1] = biological target: T1, Tyrosine-protein phosphatase non-receptor type 1 (Homo sapiens, UniProt P18031); assay: Inhibition of PTP1B
T1 sequence (P18031 whole entry): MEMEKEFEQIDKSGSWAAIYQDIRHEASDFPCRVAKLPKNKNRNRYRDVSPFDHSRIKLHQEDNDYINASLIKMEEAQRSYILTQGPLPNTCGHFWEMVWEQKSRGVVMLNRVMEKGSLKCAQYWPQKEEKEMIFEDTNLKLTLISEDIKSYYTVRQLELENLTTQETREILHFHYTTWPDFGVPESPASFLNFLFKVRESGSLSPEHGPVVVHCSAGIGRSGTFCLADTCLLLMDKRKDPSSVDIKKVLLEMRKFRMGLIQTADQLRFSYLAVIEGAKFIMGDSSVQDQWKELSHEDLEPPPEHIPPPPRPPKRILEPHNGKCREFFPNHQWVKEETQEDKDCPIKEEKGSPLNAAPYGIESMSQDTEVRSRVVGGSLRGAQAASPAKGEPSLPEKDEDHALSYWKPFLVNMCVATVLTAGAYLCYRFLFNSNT

[2] = biological target: T2, Tyrosine-protein phosphatase non-receptor type 2 (Homo sapiens, UniProt P17706); assay: Inhibition of TC-PTP
T2 sequence (P17706 whole entry): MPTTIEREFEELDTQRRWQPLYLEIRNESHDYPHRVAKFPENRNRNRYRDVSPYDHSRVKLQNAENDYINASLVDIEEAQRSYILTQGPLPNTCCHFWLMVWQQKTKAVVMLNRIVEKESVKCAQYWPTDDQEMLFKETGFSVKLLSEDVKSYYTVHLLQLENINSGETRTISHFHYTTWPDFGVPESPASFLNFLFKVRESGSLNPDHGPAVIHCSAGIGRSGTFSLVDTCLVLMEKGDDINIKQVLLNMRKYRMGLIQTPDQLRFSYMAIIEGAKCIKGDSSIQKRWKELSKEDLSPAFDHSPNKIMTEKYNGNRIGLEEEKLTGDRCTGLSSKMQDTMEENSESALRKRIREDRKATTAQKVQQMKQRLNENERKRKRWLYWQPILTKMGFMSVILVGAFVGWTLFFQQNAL
Summary of the method: (§1)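 Phosphatase activity was measured as p-nitrophenyl phosphate hydrolysis (2 mM pNPP in the reaction) over a range of inhibitor concentrations to derive IC50. Conditions were identical for all enzymes except enzyme level: PTP1B 40 nM, E. coli-expressed SHP-1 catalytic domain 100 nM, E. coli-expressed YPTP1 15 nM, LAR-D1 and TC-PTP 33 units/mL. Ki was calculated as IC50 = Ki(1+[S]/KM). Mean ± SD of two or more experiments.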

[3] = biological target: Tyrosine-protein phosphatase non-receptor type 6 (Homo sapiens, UniProt P29350); assay: Inhibition of SHP1 catalytic domain expressed in Escherichia coli; summary of the method: as §1
Sequence of Tyrosine-protein phosphatase non-receptor type 6 (P29350 whole entry, the tested form may be a part): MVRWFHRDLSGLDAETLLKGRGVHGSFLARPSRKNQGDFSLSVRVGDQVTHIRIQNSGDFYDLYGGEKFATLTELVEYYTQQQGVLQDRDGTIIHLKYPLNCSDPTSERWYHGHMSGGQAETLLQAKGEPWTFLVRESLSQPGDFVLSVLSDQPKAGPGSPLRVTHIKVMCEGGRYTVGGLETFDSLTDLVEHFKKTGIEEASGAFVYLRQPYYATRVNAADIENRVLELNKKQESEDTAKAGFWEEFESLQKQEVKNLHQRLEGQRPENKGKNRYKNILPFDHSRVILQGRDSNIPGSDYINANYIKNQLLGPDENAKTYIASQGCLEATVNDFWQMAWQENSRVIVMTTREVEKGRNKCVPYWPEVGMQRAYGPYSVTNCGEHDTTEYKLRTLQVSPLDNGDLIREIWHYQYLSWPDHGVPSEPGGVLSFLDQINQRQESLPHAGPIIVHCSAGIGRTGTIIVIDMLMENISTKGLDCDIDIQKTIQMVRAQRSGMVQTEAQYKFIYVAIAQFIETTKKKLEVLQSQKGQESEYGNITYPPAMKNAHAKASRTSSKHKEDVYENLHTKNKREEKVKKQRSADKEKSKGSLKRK

[4] = biological target: Receptor-type tyrosine-protein phosphatase F (Homo sapiens, UniProt P10586); assay: Inhibition of membrane proximal catalytic domain of LAR; summary of the method: as §1
Sequence of Receptor-type tyrosine-protein phosphatase F (P10586 whole entry, the tested form may be a part): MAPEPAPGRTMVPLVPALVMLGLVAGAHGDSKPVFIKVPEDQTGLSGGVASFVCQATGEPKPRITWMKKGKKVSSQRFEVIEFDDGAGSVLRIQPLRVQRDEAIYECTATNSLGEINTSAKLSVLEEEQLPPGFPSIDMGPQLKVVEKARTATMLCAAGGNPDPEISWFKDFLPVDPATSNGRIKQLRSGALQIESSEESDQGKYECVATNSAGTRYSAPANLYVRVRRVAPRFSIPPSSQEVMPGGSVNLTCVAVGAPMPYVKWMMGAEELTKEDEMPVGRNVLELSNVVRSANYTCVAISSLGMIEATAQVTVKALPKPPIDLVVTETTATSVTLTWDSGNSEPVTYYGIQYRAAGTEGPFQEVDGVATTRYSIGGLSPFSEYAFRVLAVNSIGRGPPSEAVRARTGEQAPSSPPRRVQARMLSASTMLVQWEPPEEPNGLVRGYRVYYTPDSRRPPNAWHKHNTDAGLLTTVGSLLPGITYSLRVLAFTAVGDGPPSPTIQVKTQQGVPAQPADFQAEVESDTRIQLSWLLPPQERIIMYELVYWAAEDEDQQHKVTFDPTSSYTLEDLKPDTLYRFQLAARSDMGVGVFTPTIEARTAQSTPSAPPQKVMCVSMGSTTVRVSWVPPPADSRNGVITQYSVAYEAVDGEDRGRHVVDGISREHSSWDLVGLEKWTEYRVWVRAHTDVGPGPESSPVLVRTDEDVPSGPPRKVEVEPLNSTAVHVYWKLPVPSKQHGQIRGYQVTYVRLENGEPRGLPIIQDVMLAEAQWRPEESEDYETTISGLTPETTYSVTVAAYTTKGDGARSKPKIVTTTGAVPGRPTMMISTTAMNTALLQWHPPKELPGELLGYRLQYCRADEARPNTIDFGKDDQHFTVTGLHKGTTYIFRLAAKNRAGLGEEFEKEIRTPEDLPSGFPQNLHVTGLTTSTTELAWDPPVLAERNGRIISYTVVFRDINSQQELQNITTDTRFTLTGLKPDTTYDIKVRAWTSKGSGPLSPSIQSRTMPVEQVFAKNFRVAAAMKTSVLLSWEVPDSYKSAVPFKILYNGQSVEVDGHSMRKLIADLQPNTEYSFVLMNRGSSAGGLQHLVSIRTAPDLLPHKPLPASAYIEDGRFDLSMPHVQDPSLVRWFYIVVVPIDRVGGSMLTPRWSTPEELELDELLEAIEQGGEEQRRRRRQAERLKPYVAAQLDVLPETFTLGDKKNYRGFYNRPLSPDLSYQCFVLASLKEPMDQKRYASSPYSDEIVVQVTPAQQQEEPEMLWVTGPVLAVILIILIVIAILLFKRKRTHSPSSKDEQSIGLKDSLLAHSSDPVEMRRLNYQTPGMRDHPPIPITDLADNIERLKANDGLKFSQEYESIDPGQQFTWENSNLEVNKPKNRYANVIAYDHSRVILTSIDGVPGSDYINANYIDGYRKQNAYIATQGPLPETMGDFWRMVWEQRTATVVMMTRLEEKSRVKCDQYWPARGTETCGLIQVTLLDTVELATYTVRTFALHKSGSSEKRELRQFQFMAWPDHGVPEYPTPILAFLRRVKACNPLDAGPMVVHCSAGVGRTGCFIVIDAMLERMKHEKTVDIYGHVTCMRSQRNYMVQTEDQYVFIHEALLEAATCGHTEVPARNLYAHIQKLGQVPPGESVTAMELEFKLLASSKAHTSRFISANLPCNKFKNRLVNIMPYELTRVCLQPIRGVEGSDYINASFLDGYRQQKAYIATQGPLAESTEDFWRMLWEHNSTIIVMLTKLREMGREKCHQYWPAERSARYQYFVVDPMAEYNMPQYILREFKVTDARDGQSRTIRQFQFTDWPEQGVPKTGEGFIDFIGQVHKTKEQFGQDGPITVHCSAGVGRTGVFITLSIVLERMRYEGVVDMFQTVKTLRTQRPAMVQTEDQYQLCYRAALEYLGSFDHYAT

[5] = Inhibition of Yersinia YOP
Summary of the method: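 Purchased YOP enzyme at 50 units (manufacturer's definition)/mL, with p-nitrophenyl phosphate substrate at 2 mM in the reaction mixture. pNPP hydrolase activity was measured across a range of inhibitor concentrations to derive IC50. Ki was obtained from IC50 = Ki(1 + [S]/KM). Values are mean and SD of two or more experiments.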

[6] = Inhibition of yeast PTP1; design: species or system Saccharomyces cerevisiae; summary of the method: as §1
[7] = Selectivity for PTP1B over TC-PTP
[8] = Selectivity for PTP1B over membrane proximal catalytic domain of LAR
[9] = Selectivity for PTP1B over yeast PTP1
Mus musculus [10] = assay: Antiobesity activity in high fat diet-induced obese C57BL/6J Jms Slc mouse model assessed as body weight gain at 143 mg/kg/day, po for 4 weeks administered with high fat diet (Rvb= 4.88 +/- 0.46 g); type: functional
Summary of the method: (§2)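 Male C57BL/6J Jms Slc mice were acclimatized 1 wk on low-fat diet (10% kcal fat), then fed high-fat diet (45% kcal fat) ad libitum for 8 wk. They were split into groups of equal mean body weight and given HFD or HFD with drug mixed into the food (2.0 g/kg diet; DMSO plus 1% aqueous polyglycerol fatty acid ester) for 4 wk. Read-outs: weight gain and feed efficiency (weight gain/kcal ×100).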

Mus musculus [11] = assay: Antiobesity activity in high fat diet-induced obese C57BL/6J Jms Slc mouse model assessed as decrease in body weight gain per kilocalories of food intake at 143 mg/kg/day, po for 4 weeks administered with high fat diet; type: functional; design: scale not given: the % may be the effect or the level left; summary of the method: as §2
Mus musculus [12] = assay: Antiobesity activity in high fat diet-induced obese C57BL/6J Jms Slc mouse model assessed as epididymal fat at 143 mg/kg/day, po for 4 weeks administered with high fat diet followed by 5 days recovery period on their own high fat diet with drug (Rvb= 1.87 +/- 0.08 g); type: functional
Summary of the method: (§3)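 Obesity was induced by HFD (45% kcal fat) for 8 wk, followed by 4 wk of HFD or HFD with drug in the diet (2.0 g/kg diet). After the glucose tolerance test, mice stayed on their diets for 5 d more and were fasted overnight. Epididymal and retroperitoneal fat pads were excised and weighed. Significance versus HFD by one-way ANOVA.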

Mus musculus [13] = assay: Antiobesity activity in high fat diet-induced obese C57BL/6J Jms Slc mouse model assessed as retroperitoneal fat at 143 mg/kg/day, po for 4 weeks administered with high fat diet followed by 5 days recovery period on their own high fat diet with drug (Rvb= 0.69 +/- 0.06 g); type: functional; summary of the method: as §3
Mus musculus [14] = assay: Hypoglycemic activity in high fat diet-induced obese C57BL/6J Jms Slc mouse model assessed as reduction in fasting blood glucose level at 143 mg/kg/day, po for 4 weeks administered with high fat diet measured after 6 hrs of fasting; type: functional, organism-based
Summary of the method: (§4)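 After 8 wk of HFD and 4 wk of HFD with drug in the diet (2.0 g/kg diet), mice were fasted 6 h. Fasting blood glucose was taken at 0 min, glucose was then injected intraperitoneally, and tail blood was sampled at timed intervals up to 120 min.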

Mus musculus [15] = assay: Hypoglycemic activity in high fat diet-induced obese C57BL/6J Jms Slc mouse model at 143 mg/kg/day, po for 4 weeks administered with high fat diet by glucose tolerance test; type: functional, organism-based; summary of the method: as §4
Mus musculus [16] = assay: Hypoglycemic activity in high fat diet-induced obese C57BL/6J Jms Slc mouse model assessed as total cholesterol level at 143 mg/kg/day, po for 4 weeks administered with high fat diet followed by 5 days recovery period on their own high fat diet with drug (Rvb= 152 +/- 6 mg/dL); type: functional
Summary of the method: (§5)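 HFD-obese mice (8 wk HFD) received HFD with drug in the diet (2.0 g/kg diet) for 4 wk, then continued 5 d on their diets. After an overnight fast and anesthesia, blood was taken by cardiac puncture. Serum triglyceride and total cholesterol were measured by enzymatic kits, and NEFA by a half-micro test kit. Mean ± SD, n = 8/group; one-way ANOVA.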

Mus musculus [17] = assay: Hypoglycemic activity in high fat diet-induced obese C57BL/6J Jms Slc mouse model assessed as triglyceride level at 143 mg/kg/day, po for 4 weeks administered with high fat diet followed by 5 days recovery period on their own high fat diet with drug (Rvb= 124 +/- 16 mg/dL); type: functional; summary of the method: as §5
Mus musculus [18] = assay: Hypoglycemic activity in high fat diet-induced obese C57BL/6J Jms Slc mouse model assessed as non-esterified free fatty acid level at 143 mg/kg/day, po for 4 weeks administered with high fat diet followed by 5 days recovery period on their own high fat diet with drug (Rvb= 0.71 +/- 0.22 mM); type: functional; summary of the method: as §5

O=C1NC(=O)/C(=C/c2cc(Br)ccc2OCc2cc(C(F)(F)F)cc(C(F)(F)F)c2)S1
pIC50 [1]: 5.30
pKi [1]: 5.68
pIC50 [2]: 4.80
pKi [2]: 5.35
pIC50 [3]: 5.24
pKi [3]: 5.66
pIC50 [4]: < 4.00
pIC50 [5]: 5.22
pIC50 [6]: 4.74
pKi [6]: 5.11
fold change (FC) [7]: 2.2
fold change (FC) [8]: > 20
fold change (FC) [9]: 3.7
Activity (Mus musculus [10]): 2.16 g
Activity (Mus musculus [11]): 0.68%
Activity (Mus musculus [12]): 1.27 g
Activity (Mus musculus [13]): 0.42 g
Activity (Mus musculus [14]): inactive
Activity (Mus musculus [15]): Active
Activity (Mus musculus [16]): 125 mg/dL
Activity (Mus musculus [17]): 78 mg/dL
Activity (Mus musculus [18]): 0.22 mM

O=C1NC(=O)/C(=C/c2ccc(OCc3ccc(C(F)(F)F)cc3)c(Br)c2)S1
pIC50 [1]: 5.30

O=C1NC(=O)/C(=C/c2ccc(OCc3ccccc3)c(Br)c2)S1
pIC50 [1]: 4.82

O=C1NC(=O)/C(=C/c2cc(Br)ccc2OCc2ccccc2)S1
pIC50 [1]: 5.05

O=C1NC(=O)/C(=C/c2cc(Br)ccc2OCc2ccccc2C(F)(F)F)S1
pIC50 [1]: 5.10

CCc1ccc(CCOc2ccc(CC3SC(=O)NC3=O)cc2)nc1 (stereo unspecified) [PIOGLITAZONE]
pIC50 [1]: 3.66

O=C1NC(=O)/C(=C/c2cc(Br)ccc2OCc2ccc(C(F)(F)F)cc2)S1
pIC50 [1]: 5.10

O=C1NC(=O)/C(=C/c2cc(F)ccc2OCc2cc(C(F)(F)F)cc(C(F)(F)F)c2)S1
pIC50 [1]: 5.10

O=C1NC(=O)/C(=C/c2ccc(OCc3ccc(C(F)(F)F)cc3)c(-c3ccccc3)c2)S1
pIC50 [1]: 5.22

O=C1NC(=O)/C(=C/c2cc(Br)ccc2OCc2ccc(F)cc2)S1
pIC50 [1]: 4.64

O=C1NC(=O)/C(=C/c2cc(F)ccc2OCc2ccc(C(F)(F)F)cc2)S1
pIC50 [1]: 4.82

O=C1NC(=O)/C(=C/c2cc(Br)ccc2OCc2cccc(C(F)(F)F)c2)S1
pIC50 [1]: 5.10

CN(CCOc1ccc(CC2SC(=O)NC2=O)cc1)c1ccccn1 (stereo unspecified) [ROSIGLITAZONE]
pIC50 [1]: 3.40

O=C1NC(=O)/C(=C/c2ccc(OCc3ccc(C(F)(F)F)cc3)cc2)S1
pIC50 [1]: 4.85

O=C1NC(=O)/C(=C/c2cc(-c3ccccc3)ccc2OCc2ccccc2)S1
pIC50 [1]: 4.80

Cc1c(C)c2c(c(C)c1O)CCC(C)(COc1ccc(CC3SC(=O)NC3=O)cc1)O2 (stereo unspecified) [TROGLITAZONE]
pIC50 [1]: 4.26

O=C1NC(=O)/C(=C/c2ccc(OCc3ccccc3)cc2)S1
pIC50 [1]: 4.19

O=C1NC(=O)/C(=C/c2ccc(OCc3ccccc3)c(-c3ccccc3)c2)S1
pIC50 [1]: 5.05

O=C1NC(=O)/C(=C/c2ccc(OCc3ccc(F)cc3)c(Br)c2)S1
pIC50 [1]: 4.96

O=C1NC(=O)/C(=C/c2ccc(OCc3ccc(F)cc3)cc2)S1
pIC50 [1]: 4.17
